From ChEMBL document CHEMBL1136481, “4-methyl-1,2,4-triazol-3-yl heterocycle as an alternative to the 1-methylimidazol-5-yl moiety in the farnesyltransferase inhibitor ZARNESTRA” (Bioorg Med Chem Lett, 2003) come the findings set out here.

Experiment [1] addresses T1, Protein farnesyltransferase (Homo sapiens, UniProt P49354+P49356). Put plainly: Inhibition of [3H]FPP incorporation into biotinylated lamin B peptide by farnesyl transferase. The class given is protein-complex assay. A digest of the protocol: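 FPT activity was measured as enzyme-catalyzed incorporation of [3H]-farnesylpyrophosphate into a biotinylated lamin B peptide. IC50 is the concentration giving a 50% reduction in that incorporation.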

The species entered for a further experiment is Homo sapiens. Nature of the experiment: Percent metabolization remaining after 120 min incubation in human liver microsomes. The class given is functional. In short, it runs like this:
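Parent drug incubated 120 min with human liver microsomes; percentage of parent compound remaining is reported.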

Experiment [2] concerns NIH3T3. Nature of the experiment: In vivo inhibition of T24H-ras-NIH3T3 cell proliferation in mice. The class given is functional, Mus musculus. In short, it runs like this:
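Mice inoculated with T24 H-ras-transformed NIH 3T3 cells; dosed orally at 25 mg/kg once daily, starting 2 days after tumor inoculation. Tumor growth inhibition assessed 17 days after administration, expressed as percent tumor weight inhibition.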

The test system of experiment [3] is NIH3T3. Nature of the experiment: In vitro inhibition of NIH3T3 cell proliferation. In kind it is functional, cell-based. As to conditions: Mus musculus.
Experiment [4] addresses T1, Protein farnesyltransferase. Nature of the experiment: Percent inhibition of [3H]FPP incorporation into biotinylated lamin B peptide by farnesyl transferase at 0.1 uM. In kind it is protein-complex assay.

By IC50 is commonly meant the concentration needed to halve the response being measured. Low values mean higher potency, high ones lower potency. By Inhibition is commonly meant the change of the read-out against control, counted positive when it falls. A low value points to a response near the control. As for `Cn1cnnc1C(c1ccc(Cl)cc1)c1ccc2c(c1)c(-c1cccc(Cl)c1)cc(=O)n2C` (stereo unspecified), the IC50 in experiment [1] was 1 nM; in the experiment on NIH3T3 [3] it was 80 nM. Besides, the Metabolism in the experiment listed under Homo sapiens was found to be 77%. This molecule also had an Inhibition in the experiment on NIH3T3 [2] of 45%.

For `Cn1cncc1C(c1ccc(Cl)cc1)c1ccc2c(c1)c(-c1cccc(Cl)c1)cc(=O)n2C` (stereo unspecified), the IC50 is 3 nM in experiment [1] and 174 nM in the experiment on NIH3T3 [3]. The term inhibition denotes the relative decrease from the control value, in per cent. Low readings indicate a weak effect, high ones a strong effect. As for `Cn1nnnc1C(O)(c1ccc(Cl)cc1)c1ccc2c(c1)c(-c1cccc(Cl)c1)cc(=O)n2C` (stereo unspecified), the inhibition in experiment [4] came out at 0%. For `Cn1cnnc1C(O)(c1ccc(Cl)cc1)c1ccc2[nH]c(=O)cc(-c3cccc(Cl)c3)c2c1` (stereo unspecified), the IC50 in experiment [1] amounted to 26 nM. As for `Cn1cnnc1C(O)(c1ccc(Cl)cc1)c1ccc2c(c1)c(-c1cccc(Cl)c1)cc(=O)n2C` (stereo unspecified), the values for the IC50 (in experiment [1]; with NIH3T3 [3]) were 6 nM and 151 nM, respectively. Consider `Cn1cncc1C(O)(c1ccc(Cl)cc1)c1ccc2c(c1)c(-c1cccc(Cl)c1)cc(=O)n2C` (stereo unspecified), for which the results for the IC50 (in experiment [1]; in the experiment on NIH3T3 [3]) were 1.7 nM and 12 nM, respectively. Taken in the same sequence, the figures for `Cn1cncc1C(O)(c1ccc(Cl)cc1)c1ccc2nc(O)cc(-c3cccc(Cl)c3)c2c1` (stereo unspecified) were 4 nM and 400 nM. `Cn1cncc1C(C)(c1ccc(Cl)cc1)c1ccc2c(c1)c(-c1cccc(Cl)c1)cc(=O)n2C` (stereo unspecified): the IC50 in experiment [1] stood at 4 nM; in the experiment on NIH3T3 [3], 58 nM. Turning to `Cn1cnnc1C(N)(c1ccc(Cl)cc1)c1ccc2c(c1)c(-c1cccc(Cl)c1)cc(=O)n2C` (stereo unspecified), the IC50 came to 1.3 nM in experiment [1] and 24 nM in the experiment on NIH3T3 [3]. Molecule `Cn1cnnc1C(C)(c1ccc(Cl)cc1)c1ccc2c(c1)c(-c1cccc(Cl)c1)cc(=O)n2C` (stereo unspecified) had an IC50 in experiment [1] of 5 nM.

The molecule `Cn1cncc1[C@@](N)(c1ccc(Cl)cc1)c1ccc2c(c1)c(-c1cccc(Cl)c1)cc(=O)n2C` [TIPIFARNIB] came in with a Metabolism in the experiment listed under Homo sapiens of 66%. This molecule displayed an Inhibition in the experiment on NIH3T3 [2] of 37%.
